Results as given in article PMC4077287 (Angewandte Chemie (International ed. in English), 2013).

Key:
[1] = tested on: apoptotic tumors; details: ref 7a; cited from earlier work
[2] = tested on: caspase-3 activity in HeLa cell lysates; test: Caspase-3 assay of lysates of Dox-treated HeLa cells; type: cell-based; details: doxorubicin 2 μM, 24 h
[3] = tested on: caspase-3 level in HeLa tumor xenograft; test: Caspase-3 level detected in Dox-treated tumors; type: in vivo, nude mice; details: intratumoral Dox 0.2 mg, 4 days post treatment
In short: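 HeLa xenografts on the right shoulder of nude mice were imaged before and 4 days after intratumoral Dox (0.2 mg). The 18F-labeled caspase-3-activatable nano-aggregation tracer or its D-peptide control (5–15 MBq) was given i.v. by tail vein. Static 5 min PET scans were taken at 65, 125 and 182 min post injection. Tumor and muscle uptake was reported as %ID/g, with the tumor/muscle ratio taken from average region uptake.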

Structure (SMILES)	trend of uptake in apoptotic tumors over time after injection [1]	caspase-3 activity of lysates of Dox-treated cells vs non-treated cells [2]	caspase-3 level increase in treated tumors [3]
O=C1C(=O)N(Cc2cn(CC[18F])nn2)c2ccc(S(=O)(=O)N3CCCC3COc3ccc(F)cc3F)cc21 (stereo not drawn) [[^18F]ICMT-11]	decreased over the time after injection	–	–
COc1cccc2c1C(=O)c1c(O)c3c(c(O)c1C2=O)C[C@@](O)(C(=O)CO)C[C@@H]3O[C@H]1C[C@H](N)[C@H](O)[C@H](C)O1 [Dox, doxorubicin]	–	9.5 fold	1.9 fold
